Bioassay records deposited in PubChem by several laboratories.
Only some compounds are listed: those with a hit (about 2.6% of all), similar ones and a draw of the others.
Rce1 inhib – inhibitors of yeast Ras-converting enzyme; Q03530; yeast membranes, quenched prenylated peptide cleavage fluorescence; calls only; actives 0.27% (n = 290,000); AID 2563;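 active = fall in fluorescence gain of 50% or more versus controls, with final raw signal at or below 3038400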;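 note: plate controls were neutral control wells for no effect and wells lacking membranes for full effect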
GRK2 aptamer HTS – human GRK2 inhibition via aptamer displacement | P25098 | bead flow cytometry, FAM-aptamer displacement from GRK2 | inhibition of aptamer binding, % at 10 µM | actives 0.59% (n = 330,000) | AID 488847;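 active = inhibition of aptamer binding above 40%, roughly 3 SD of noise, on plates passing a quality check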;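 note: median bead fluorescence of bound FAM aptamer so fluorescent compounds give negative values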
Target sequence (P25098 whole entry, looked up): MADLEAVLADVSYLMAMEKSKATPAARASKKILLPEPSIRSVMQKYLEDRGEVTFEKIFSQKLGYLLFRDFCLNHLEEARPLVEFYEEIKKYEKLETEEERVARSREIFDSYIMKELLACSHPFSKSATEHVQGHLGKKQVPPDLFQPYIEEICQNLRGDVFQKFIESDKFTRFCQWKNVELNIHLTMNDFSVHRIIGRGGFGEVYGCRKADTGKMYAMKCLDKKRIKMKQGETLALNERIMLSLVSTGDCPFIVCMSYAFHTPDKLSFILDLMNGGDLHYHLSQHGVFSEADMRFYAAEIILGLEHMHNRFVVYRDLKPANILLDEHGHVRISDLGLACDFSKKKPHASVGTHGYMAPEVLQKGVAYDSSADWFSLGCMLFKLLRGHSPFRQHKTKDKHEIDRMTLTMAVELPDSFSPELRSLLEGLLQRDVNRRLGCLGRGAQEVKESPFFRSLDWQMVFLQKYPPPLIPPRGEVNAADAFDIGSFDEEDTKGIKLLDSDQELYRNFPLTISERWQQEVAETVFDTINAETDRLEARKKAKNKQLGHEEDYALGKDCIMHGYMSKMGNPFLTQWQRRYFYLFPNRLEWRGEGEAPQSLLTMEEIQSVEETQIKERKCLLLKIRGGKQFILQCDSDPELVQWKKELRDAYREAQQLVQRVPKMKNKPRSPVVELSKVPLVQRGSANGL
Myeloid diff 2 – myeloid differentiation induction; ER-HoxA9 myeloid progenitors, lysozyme-GFP differentiation, flow cytometry; calls only at 10 µM; actives 1% (n = 360,000); AID 624256;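 active = normalized GFP-positive differentiation at or above the plate's own cutoff, the solvent-only control mean plus 3 SD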;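 note: cells exposed to compound for four days before flow analysis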
T cell modulator – T cell immune modulation candidate | 2C CD8+ T cell-vesicle binding, flow cytometry; hits give low values | AID 2052 | response (vesicle binding), % at 7 µM | actives 0.068% (n = 330,000);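 active = response, share of CD8 T cells binding vesicles, and their 90th percentile fluorescence all below set limits, cut at about 80% in these data, passing the limit was not always enough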;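 note: values below 100% mean blocked vesicle binding to the CD8+ T cells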
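Material: 2C TCR transgenic mouse naive CD8+ T cells, MACS-purified. Also added: QL9-charged Drosophila Ld/ICAM-1/B7-1 vesicles. Timing: binding 1.5 h at 37 °C. Measured by: high-throughput flow cytometry with anti-B7-1 and anti-CD8 staining. Read-out: percent CD8+ FL2 mean versus row control. Controls: Unloaded micro-vesicles (low), QL9 vesicles with 0.7% DMSO (high).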
SKN-1 block – C. elegans SKN-1 inhibition; AID 624304; inhibition, % at 21.8 µM; actives 0.49% (n = 360,000); C. elegans VP596 Pgst-4::GFP/RFP ratio, acrylamide-induced, 24 h;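 active = interference check ratio from 0.5 to 1.5 plus GFP to RFP signal ratio inhibition reaching or exceeding a fixed threshold, cut at about 30% in these data, passing the limit was not always enough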
Rin1-Abl PPI inh – human Rin1-Abl interaction inhibition. TR-FRET Rin1/Abl binding, biochemical. AID 588664. P00519+Q13671. actives 0.4% (n = 360,000). inhibition, % at 7.35 µM; in the data active = inhibition above about 5%, passing the limit was not always enough
GRK2 CP1 – human GRK2 inhibition confirmation, cherry pick 1 | shares compounds with GRK2 aptamer HTS | bead-bound GRK2, FAM-aptamer displacement, flow cytometry | aptamer displacement, % at 10 µM | actives 4% (n = 2,000);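 active = aptamer displacement above 40%, near three times the noise of non-fluorescent compounds, on plates passing quality checks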;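 note: negative values mostly reflect intrinsic compound fluorescence rather than true enhancement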
Aptamer quench SP – quenches fluorescent RNA aptamer, GRK2 hit artifact | shares compounds with GRK2 aptamer HTS | Carboxyfluorescein RNA aptamer on beads, flow cytometry quenching; hits give low values | fluorescence response (% of DMSO), % at 10 µM | 2,000 tested, under 10 active | AID 504580;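 active = compounds that quench the bead-bound fluorescent RNA probe, cutting fluorescence to under half of the solvent control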;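 note: counterscreen run without GRK2 so only probe quenching by compound is measured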
GRK2 CP2 – human GRK2 inhibition confirmation, cherry pick 2; shares compounds with GRK2 aptamer HTS; bead-bound GRK2, FAM-aptamer displacement, flow cytometry; inhibition of aptamer binding, % at 10 µM; 360 tested, under 10 active;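 active = inhibition of aptamer binding above 40%, about triple the noise seen with nonglowing compounds, on plates passing quality control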;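 note: negative values mostly come from compounds that fluoresce themselves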
FAM quench SP – aptamer fluorescence quenching in GRK2 counter-screen; carboxyfluorescein RNA aptamer beads, flow cytometry quenching; hits give low values; shares compounds with GRK2 aptamer HTS; fluorescence response vs DMSO, % at 10 µM; 360 tested, under 10 active;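 active = response vs DMSO under 50%, meaning signal dropped by over half, treated as fluorescence quencher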;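 note: labelled aptamer on streptavidin beads without GRK2 as a quench counter-screen; 100% = bead fluorescence of DMSO wells and lower means quenching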
Starred values were filed as active, the others as inactive; i = inactive; / = no result shown; + = active, no number.

SMILES	Rce1 inhib	GRK2 aptamer HTS	Myeloid diff 2	T cell modulator	SKN-1 block	Rin1-Abl PPI inh	GRK2 CP1	Aptamer quench SP	others
CCCCOc1ccc(S(=O)(=O)NC(=O)C2(C)CCN2C(=O)c2c(C)noc2C)cc1 (centres undefined)	/	/	i	/	-6	0	/	/
Cc1ccc(CONC(=O)c2cccc([N+](=O)[O-])c2)cc1	/	43*	i	247	5	1	/	/	GRK2 CP2=-11;FAM quench SP=100
COC(=O)c1noc(C)c1-c1ccnn1C(=O)c1ccc(C)cc1	i	97*	i	272	14	2	0	46*
CN(C(=O)c1ccccc1C(=O)OCC(=O)c1ccccc1)c1ccccc1	/	75*	i	297	22	2	-18	98
CC1Sc2ccc(S(=O)(=O)CCC(=O)N3CCc4ccccc43)cc2NC1=O (centres undefined)	i	0	i	224	12	0	/	/	GRK2 CP2=-28;FAM quench SP=99
COc1ccc(Nc2oc(-c3ccccc3)nc2C#N)cc1	i	52*	i	271	2	-1	0	102
CCN(CC)CCCNC(=O)CNC(=O)c1nn(-c2ccc(OC)c(OC)c2)c(=O)c2ccccc12	i	2	i	251	13	-2	/	/
O=C(NCCc1c[nH]c2ccccc12)c1ccc([N+](=O)[O-])cc1	i	41*	i	277	-7	-2	/	/	GRK2 CP2=19;FAM quench SP=100
Cc1ccc2cc(CCNC(=O)C(=O)c3c(C)[nH]c4ccccc34)c(=O)[nH]c2c1	/	0	i	188	1	0	/	/
Cc1ccc(/C=C2/N=C(c3ccccc3)NNC2=O)cc1	i	93*	i	199	-15	-1	-2	98
CCc1ccc(N2C(=O)Cc3c2nc(N)c(C#N)c3N)cc1	i	4	i	348	5	-6	/	/
Cc1ccc(C(=O)Nc2cccc(-c3ccc(N4CCOCC4)nn3)c2)cc1C	i	0	i	390	-8	4	0	96
COc1ccc2nc3ccccc3nc2c1NC(=O)c1ccc(Cl)cc1	i	0	i	322	-12	-3	/	/
COC(=O)C1=C(C)N=c2s/c(=C/c3cccs3)c(=O)n2C1c1cccs1 (centres undefined)	i	56*	i	312	39*	-1	-3	98
CC(=O)c1ccc(NC(=O)CSc2nnc(NC(=O)c3ccco3)s2)cc1	i	46*	i	803	4	-1	/	/	GRK2 CP2=-17;FAM quench SP=99
CC(=O)c1cccc(NC(=O)c2cc(-c3cccs3)on2)c1	i	3	i	306	1	-3	-5	104
CC(=O)C1=C(C)NC(=O)CC1c1ccccc1Cl (centres undefined)	i	48*	i	360	2	1	-6	127
CN(C(=O)CSc1ncnc2sccc12)c1c(N)n(Cc2ccccc2)c(=O)[nH]c1=O	/	0	i	312	-4	-1	/	/
CSc1nc2sc3c(c2c(=O)n1C)CCCC3	i	2	i	525	5	1	/	/
CCN=C1S/C(=C\c2ccc(-c3cccc(C(=O)O)c3)o2)C(=O)N1CC	i	34	i	587	9	4	5	83
CC(C)(C)c1ccc(C(=O)NN2C(=O)CSC2=S)cc1	i	55*	i	181	-6	-2	-4	98
Cc1cccc(-n2ccc(=O)c(C(=O)Nc3ccc(S(=O)(=O)N4CCOCC4)cc3)n2)c1	i	3	/	252	-1	1	/	/
O=c1[nH][nH]c2c1C(C1CCCCC1)OC(C1CCCCC1)C2 (centres undefined)	/	/	i	/	1	/	/	/
